From ChEMBL document CHEMBL1145138, “Design and synthesis of 4-azaindoles as inhibitors of p38 MAP kinase” (J Med Chem, 2003) come the findings set out here.

In series [1] the target is Mitogen-activated protein kinase 14 (Homo sapiens, UniProt Q16539). Put plainly: In vitro inhibitory concentration against Mitogen-activated protein kinase p38 alpha.
For series [2], the target named is Mitogen-activated protein kinase 14 (Rattus norvegicus) (UniProt P70618). Nature of the series: In vivo percent inhibition of LPS stimulated TNF alpha synthesis in rat at a concentration of 30 mg/kg. The series is classed as functional, organism-based. Details: dose 30 mg/kg. A digest of the protocol: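 Female Wistar/Han rats, 8 per group, were dosed orally at −30 min with compound in CMC vehicle (0.9% NaCl, 0.5% Na-CMC, 0.4% polysorbate 80, 0.9% benzyl alcohol) or with vehicle alone. LPS 50 μg/kg was given ip at 0 h. At 1.5 h, blood was taken by cardiocentesis after CO₂ euthanasia, and serum TNFα was measured by ELISA against vehicle controls.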

Series [3] can be described thus: AUC at a dose of 10 mg/Kg administered to female hanover-wistar rat intravenously. The series is classed as ADME, organism-based. As to conditions: plasma, iv. A digest of the protocol:
(§1)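 Female Wistar/Han rats weighing 180–220 g, 3 per dose regime, received a single 10 mg/kg IV bolus in 50% cyclodextran/water. Blood was drawn under CO₂:O₂ (60:40) via orbital sinus or cardiac puncture at 1, 3, 6, 8 and 24 h. Plasma was protein-precipitated with acetonitrile, diluted in 50 mM formate buffer and quantified by LC/MS.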

For the next series, the system named is Rattus norvegicus. Put plainly: AUC at a dose of 10 mg/Kg administered to female hanover-wistar rat per orally. Type of series: ADME, organism-based, Plasma. As to conditions: in vivo, po. In short, it runs like this: (§2)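 Female Wistar/Han rats (180–220 g, n=3 per regime) received a single 10 mg/kg oral suspension in 0.9% NaCl, 0.5% Na-CMC, 0.4% polysorbate 80 and 0.9% benzyl alcohol. Blood was taken at 1, 3, 6, 8 and 24 h by orbital sinus or cardiac puncture. Plasma drug was measured by LC/MS after acetonitrile precipitation; the comparison arm was a 10 mg/kg IV bolus.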

The nature of series [4]: CL at a dose of 10 mg/Kg administered to female hanover-wistar rat intravenously. Type of series: ADME, organism-based. As to conditions: in vivo, iv. A digest of the protocol:
as §1

Series [5] is described as follows: C max at a dose of 10 mg/Kg administered to female hanover-wistar rat intravenously. Type of series: ADME, organism-based. Also noted: dose 10 mg/Kg, route intravenous. As to conditions: in vivo, iv. In short, it runs like this:
as §1

Series [6] can be described thus: C max at a dose of 10 mg/Kg administered to female hanover-wistar rat per orally. Details: dose 10 mg/Kg, route oral. As to conditions: in vivo, po. Type of series: ADME, organism-based. In short, it runs like this: as §2
The nature of series [7]: Bioavailability at a dose of 10 mg/Kg administered to female hanover-wistar rat per orally. Type of series: ADME, organism-based. As to conditions: in vivo, po. A digest of the protocol:
as §2

A short description of series [8]: T 1/2 at a dose of 10 mg/Kg administered to female hanover-wistar rat intravenously. As to conditions: in vivo, iv. The series is classed as ADME, organism-based. A digest of the protocol: as §1
Series [9] is described as follows: T 1/2 at a dose of 10 mg/Kg administered to female hanover-wistar rat per orally. As to conditions: in vivo, po. The series is classed as ADME, organism-based. In short, it runs like this:
as §2

Series [10] is described as follows: T max at a dose of 10 mg/Kg administered to female hanover-wistar rat per orally. The series is classed as ADME, organism-based. As to conditions: in vivo, po. In short, it runs like this:
as §2

Series [11] addresses Mitogen-activated protein kinase 14 (Rattus norvegicus) (UniProt P70618). Nature of the series: In vivo percent inhibition of LPS stimulated TNF alpha synthesis in rat at a concentration of 10 mg/kg.

Mitogen-activated protein kinase 14 (Rattus norvegicus), sequence (P70618 whole entry): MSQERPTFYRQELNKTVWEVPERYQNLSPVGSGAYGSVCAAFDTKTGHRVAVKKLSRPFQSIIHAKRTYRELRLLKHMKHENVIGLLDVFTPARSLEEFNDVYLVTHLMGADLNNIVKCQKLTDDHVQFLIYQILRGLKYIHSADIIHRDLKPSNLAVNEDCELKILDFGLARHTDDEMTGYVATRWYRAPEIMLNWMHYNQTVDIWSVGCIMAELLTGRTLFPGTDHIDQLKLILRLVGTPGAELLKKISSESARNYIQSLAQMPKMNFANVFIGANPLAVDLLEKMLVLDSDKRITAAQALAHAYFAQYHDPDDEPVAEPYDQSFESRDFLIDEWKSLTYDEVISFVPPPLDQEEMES
Mitogen-activated protein kinase 14, sequence (Q16539 whole entry): as the sequence (P70618 whole entry) above, with V17I, H48L, A263T, E321D, F332L counted along it

For orientation: IC50 means the concentration that inhibits the measured activity by half. Higher therefore signals a need for much substance. As a reminder, the inhibition is the change of the read-out against control, counted positive when it falls. Low readings indicate little suppression, high ones strong suppression. In the case of `CCn1c(-c2ccncc2)c(-c2ccc(F)cc2)c2ncccc21`, half-maximal inhibition in [1] (IC50) was put at 24 nM. Besides, the inhibition in [2] stood at 41%.
In turn, `Fc1ccc(-c2c(-c3ccncc3)[nH]c3cncnc23)cc1` had an IC50 in series [1] of 895 nM. Further, the inhibition in series [2] was determined as 26%.
In turn, `Fc1ccc(-c2c(-c3ccncc3)[nH]c3cccnc23)cc1` displayed an IC50 in [1] of 6.5 nM. The same molecule returned an inhibition in [2] of 46%.
As for `Fc1ccc(-c2c(-c3ccncc3)n(CCN3CCCCC3)c3cccnc23)cc1`, it took 1970 nM to reach half-maximal inhibition in [1] (IC50). In addition, the inhibition in [2] turned out to be 75%.
The corresponding values for `O=C(O)Cn1c(-c2ccncc2)c(-c2ccc(F)cc2)c2ncccc21` are 23600 nM and 50%.
With `Fc1ccc(-c2c(-c3ccncc3)[nH]c3ccccc23)cc1`, in series [1], 1800 nM corresponded to half-maximal inhibition (IC50).
In turn, `Cn1c(-c2ccncc2)c(-c2ccc(F)cc2)c2ncccc21` gave an IC50 in series [1] of 98 nM. For the same molecule, the inhibition in [2] was found to be 53%.
The corresponding values for `OCCNc1cc(-c2[nH]c3cccnc3c2-c2ccc(F)cc2)ccn1` are 3 nM and 88%.
Molecule `COCCn1c(-c2ccncc2)c(-c2ccc(F)cc2)c2ncccc21` showed an IC50 in [1] of 21 nM.
For `Fc1ccc(-c2c(-c3ccncc3)n(CCN3CCCC3)c3cccnc23)cc1`, in [1], the midpoint of inhibition, the IC50, lay at 217 nM. The inhibition in series [2] is 86%.
For `Fc1ccc(-c2c(-c3ccncc3)[nH]c3nccnc23)cc1`, in that order: 53 nM and 98%.
The term AUC denotes the area under the concentration-time curve, a measure of exposure. High values mean more exposure, low ones less exposure. For orientation: clearance means the volume of plasma or blood freed of the substance per unit of time. The Cmax is the highest concentration seen after dosing. As a reminder, the bioavailability is dose-corrected exposure relative to a reference, in per cent. A low value points to little systemic uptake. The half-life is the time needed for the level to fall by half in the phase considered. A word on the Tmax: it is the time at which the peak concentration occurs. Take `C[C@@H](O)CNc1cc(-c2[nH]c3cccnc3c2-c2ccc(F)cc2)ccn1`: the IC50 in [1] is 1 nM. In addition, the figures for the AUC (in [3]; in the series with Rattus norvegicus) were 27.5 µM·h and 8.4 µM·h, respectively. Moreover, in [4], the clearance was 16.7 mL/min/kg. Besides, the values for the Cmax in series [5] and in [6] were 8.8 µM and 2.8 µM, respectively. The bioavailability in series [7] is 30.5%. For the same molecule, the inhibition in series [2] stood at 76%. Besides, the half-life was 2.9 h in [8] and 1.5 h in series [9]. For the same molecule, the Tmax in [10] was 1 h.
In series [1], `Fc1ccc(-c2c(-c3ccncc3)[nH]c3ccncc23)cc1` gave an IC50 of 3100 nM.
Same read-out and setting: to `Nc1ncnc2c1cc(-c1ccncc1)n2-c1ccc(F)cc1` belongs 3300 nM.
For the molecule `Fc1ccc(-c2c(-c3ccncc3)n(CCN3CCOCC3)c3cccnc23)cc1`, the IC50 in series [1] came to 185 nM. In [2], the inhibition was 79%.
Turning to `OCCn1c(-c2ccncc2)c(-c2ccc(F)cc2)c2ncccc21`, half-maximal inhibition in [1] (IC50) was put at 172 nM. That is a sub-micromolar value.
On to `CCC(O)CNc1cc(-c2[nH]c3cccnc3c2-c2ccc(F)cc2)ccn1` (stereo unspecified), for which half-maximal inhibition in series [1] (IC50) was put at 3 nM. Also, the inhibition in series [11] was 85%.
The molecule `Fc1ccc(-c2c(-c3ccncc3)oc3cccnc23)cc1` had an inhibition in [2] of 44%.
`OCCCCNc1cc(-c2[nH]c3cccnc3c2-c2ccc(F)cc2)ccn1` yielded an IC50 in series [1] of 5 nM. The molecule also returned an inhibition in series [2] of 69%.
